Screens from PubChem BioAssay.
DNMT1 inh: inhibitors of human DNMT1. P26358. DNMT1 molecular beacon, Hinp1I cleavage, fluorescence. inhibition (reported as % activation of signal), % at 10 µM. 0.83% of 360,000 active. AID 588458; in the data active = inhibition above about 50%
STEP inh: inhibitors of human striatal-enriched phosphatase STEP. P54829. recombinant STEP, OMFP fluorogenic substrate, fluorescence. 0.25% of 360,000 active. inhibition, % at 20 µM;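 active = inhibition at 20 µM, scaled per plate between control wells, above about 37%, limit read from the data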;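 note: 0% = DMSO with enzyme and substrate and 100% = substrate only without enzyme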
Target sequence (P54829 whole entry, looked up): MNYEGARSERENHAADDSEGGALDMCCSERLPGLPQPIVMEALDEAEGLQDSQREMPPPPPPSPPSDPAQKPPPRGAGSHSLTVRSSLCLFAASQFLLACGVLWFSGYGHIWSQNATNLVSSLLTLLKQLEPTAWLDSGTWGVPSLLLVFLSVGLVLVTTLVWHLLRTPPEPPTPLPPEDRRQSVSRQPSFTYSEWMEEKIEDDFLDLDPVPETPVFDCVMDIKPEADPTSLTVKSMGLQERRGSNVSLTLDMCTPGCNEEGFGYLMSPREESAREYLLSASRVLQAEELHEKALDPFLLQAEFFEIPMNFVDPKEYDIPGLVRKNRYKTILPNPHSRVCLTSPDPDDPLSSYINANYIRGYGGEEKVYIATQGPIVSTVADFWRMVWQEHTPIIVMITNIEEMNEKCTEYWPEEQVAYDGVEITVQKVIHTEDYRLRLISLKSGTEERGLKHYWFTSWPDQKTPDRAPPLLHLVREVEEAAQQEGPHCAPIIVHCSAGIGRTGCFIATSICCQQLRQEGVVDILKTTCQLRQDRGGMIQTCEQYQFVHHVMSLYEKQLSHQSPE
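Assay system: isolated STEP enzyme. Buffer or medium: pH 6.0 Bis-Tris with DTT and Tween 20. Also added: fluorogenic phosphatase substrate OMFP at 25 µM final. Dosing: 20 µM, 1% DMSO. Timing: 20 min reaction, room temperature, in the dark. Measured by: fluorescence intensity, excitation 480 nm, emission 540 nm. Evaluation: normalized % inhibition.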
LMPTP inh: blocks human LMPTP phosphatase; recombinant LMPTP-A, OMFP fluorogenic substrate, fluorescence intensity; P24666; 0.22% of 360,000 active; AID 651560; inhibition, % at 20 µM;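 active = compounds that cut the enzyme signal by at least half of the control window in the single-dose screen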;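 note: plate controls were DMSO wells with enzyme plus substrate for no effect and substrate without enzyme for full effect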
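Material: LMPTP-A; amount: 0.625 nM enzyme; doses: single 20 µM dose; times: reaction 50 min, room temperature, dark; technique: fluorescence intensity of OMFP turnover product; benchmarks: no-enzyme and uninhibited controls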
Scp1 inh: inhibitors of human Scp-1 phosphatase. inhibition, % at 20 µM. Q9GZU7. 0.88% of 340,000 active. Recombinant Scp1, phosphopeptide, malachite green phosphate absorbance;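 active = inhibition above about 50% at 20 µM, limit read from the data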;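 note: plate controls were DMSO wells with enzyme for no effect and wells lacking enzyme for full effect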
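Test system: SCP-1 phosphatase catalytic domain, residues 76-261 | Compound dosing: One concentration, 20 µM, with 1.0% DMSO | Schedule: 45 min room-temperature reaction, 5 min colour, 30 min stabiliser | Detection: Absorbance at 630 nm | Read-out basis: % inhibition of SCP-1 phosphate liberation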
SUMO1 PPI mod: alters human SUMO1 binding to SIM partners | SUMO1 binding to a labelled peptide, TR-FRET, 1 h | inhibition, % at 20 µM | 0.33% of 360,000 active; in the data active = inhibition above about 37%
Starred values were filed as active, the others as inactive; . = no result shown. Rows were chosen to be rich in hits. Some 1.7% of all compounds tested hit in one or more screens of this group.

SMILES	DNMT1 inh	STEP inh	LMPTP inh	Scp1 inh	SUMO1 PPI mod
Nc1c(C(=O)NCc2ccco2)c2nc3ccccc3nc2n1Cc1ccc(F)cc1	21.4	-11.8	8.4	-4.1	40.2*
CC1=NCCc2c1[nH]c1cc(O)ccc21	163.0*	-2.7	2.1	-11.3	-41.5
CN1CC[C@]23c4c5ccc(O)c4OC2[C@H](O)C=CC3[C@H]1C5 (stereo not given in full)	2.5	0.4	-1.2	1.5	-2.3
Nc1c(C(=O)OC2CCCCC2)c2nc3ccccc3nc2n1CC1CCCO1 (stereo not given)	-20.9	6.7	3.6	-0.1	18.8
CC[C@@H]1c2ccccc2[C@@H]2CC[C@H]1N2c1ccccc1	.	.	1.9	.	-2.7
CCN1C(=O)C(=C2C=C(C)N(Cc3ccco3)C(C)=C2)C(=O)N(CC)C1=S	-2.0	1.1	1.0	-15.2	1.6
Cc1cc(/C=C2\C(=O)NC(=O)N(c3cccc(Br)c3)C2=O)c(C)n1C	8.4	-3.3	0.4	-13.8	0.9
CCn1nc(/C=C/c2ccccc2)nc2c(=O)n(C)c(=O)nc1-2	108.3*	69.2*	61.5*	-9.0	35.3
Cc1cc(C(C#N)c2ccc(Cl)cc2)c(Cl)cc1NC(=O)c1cc(I)cc(I)c1O (stereo not given)	74.1*	9.6	6.4	8.9	50.9*
c1ccc2c(c1)[IH]c1ccccc1-2	53.0*	1.0	12.2	7.6	-0.9
Cc1ccc(N2C(=O)/C(=C/c3ccc(CN(CCC#N)S(C)(=O)=O)o3)C(=O)NC2=S)cc1	110.2*	18.6	6.3	43.4	39.5*
COC(=O)C(O)(c1c(C)[nH]n(-c2ccccc2)c1=O)C(F)(F)F (stereo not given)	-19.1	-1.2	-1.5	-14.5	-0.9
CCn1nc(-c2cccs2)nc2c(=O)n(C)c(=O)nc1-2	118.7*	65.1*	63.1*	-6.9	24.4
NC(N)=Nc1ccc2[nH]c3c(c2c1)C[C@@]1(O)[C@H]2Cc4ccc(O)c5c4[C@@]1(CCN2CC1CC1)[C@H]3O5	26.6	-1.9	11.7	98.5*	0.0
Nc1ccncc1Cl	3.2	-1.9	0.0	1.0	-3.5
Nc1ccc(CC2=NCCN2)cc1	56.9*	0.2	-3.8	-18.1	-7.7
CN(C)c1ccc(/C=C2\C(=O)NC(=O)N(CCc3ccc(F)cc3)C2=O)cc1	-5.1	1.9	0.6	16.5	-2.6
COc1ccc(/C=C2/C(=O)N(Cc3ccco3)C(=O)N(C(C)C)C2=O)cc1	94.4*	-3.1	3.0	-10.3	43.1*
COc1cc(C(c2c(C)[nH]n(-c3ccccc3)c2=O)c2c(C)[nH]n(-c3ccccc3)c2=O)cc(OC)c1OC	9.1	2.3	8.5	5.7	53.5*
COC(=O)C1=C(c2ccc(OC)c(OC)c2)C[C@@H]2CC[C@H]1N2C(=O)NCCc1ccccc1	1.9	-0.4	-0.1	-14.5	0.4
CC[n+]1c(-c2ccccc2)c2cc(N)ccc2c2ccc(N)cc21	2.2	2.2	72.0*	4.7	-61.0
COc1ccc(-n2c(-c3ccccc3[N+](=O)[O-])nc3ccccc3c2=O)cc1	-4.0	-3.1	-0.3	-18.9	-12.7
COc1ccccc1/C=C1\C(=O)NC(=S)N(c2ccccc2)C1=O	-1.8	-0.2	-2.1	14.6	9.5
CC(C)OC(=O)c1c(N)n(CC2CCCO2)c2nc3ccccc3nc12 (stereo not given)	-15.6	2.5	2.5	-9.3	42.1*
CCCCNC(=O)c1c(N)n(Cc2ccc3c(c2)OCO3)c2nc3ccccc3nc12	15.2	-1.6	6.1	2.1	63.6*
SMILES	DNMT1 inh	STEP inh	LMPTP inh	Scp1 inh	SUMO1 PPI mod
CC[n+]1c(/C=C/C=C/c2ccc(N(C)C)cc2)sc2ccccc21	-20.3	20.8	90.5*	-6.9	-59.4
C[C@]12CCC3C(CC[C@H]4C[C@@H](O)CC[C@]34C)C1C[C@@H](O)[C@]2(C)O (stereo not given in full)	1.2	-4.1	-1.9	-12.4	-2.3
O=C(NC1CCCCC1)N1C[C@H]2C[C@@H](C1)c1cccc(=O)n1C2	4.5	-1.1	-2.1	-2.5	-1.2
O=C(Cc1cc(=O)oc2cc(O)ccc12)NN=Cc1ccc(N(CCCl)CCCl)cc1	-3.2	-3.2	1.8	-1.0	92.4*
c1ccc2c(c1)-c1cccc3cccc-2c13	-5.4	1.9	1.9	-12.8	3.2
C[C@H]1OC[C@@H](C[N+](C)(C)C)O1	-28.7	1.4	-2.8	101.3*	0.8
